Source: PubChem BioAssay
TAAR1 antagonist = human TAAR1 antagonists, primary screen, Fluo-8 calcium fluorescence, CHO RD-HGA16 cells | inhibition, % at 3 µM | 360,000 tested, 1.5% active | antagonist | AID 624466, 2012;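 active = inhibition above a per-plate cutoff, the mean inhibition of test compounds on that plate plus 3 SD, cut at about 49% in these data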;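 also: 0% = DMSO plus EC80 beta-PEA response and 100% = DMSO alone without agonist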
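Test system – hTAAR1-expressing CHO RD-HGA16 cells, Gα16-coupled · Reagent – β-PEA at EC80 concentration, post-compound challenge · Compound dosing – 3 µM, single point · Timing – 140 s kinetic read after compound, 140 s after agonist · Detection – Fluo-8 intracellular calcium dye fluorescence, real-time kinetic reads · Control set – DMSO and EC80 PEA controls · Repeats – n of 1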
M1 PAM = human M1 muscarinic receptor positive allosteric modulators, primary screen, CHO-K1 cells, Fluo-8 calcium fluorescence, 1536-well | CHO-K1 hM1, ACh EC20; 0% = ACh EC20, 100% = maximal ACh | activation, % at 3 µM | 360,000 tested, 0.088% active | AID 588819, 2011; in the data active = activation above about 19%, passing the limit was not always enough
Target sequence (P11229 whole entry, looked up): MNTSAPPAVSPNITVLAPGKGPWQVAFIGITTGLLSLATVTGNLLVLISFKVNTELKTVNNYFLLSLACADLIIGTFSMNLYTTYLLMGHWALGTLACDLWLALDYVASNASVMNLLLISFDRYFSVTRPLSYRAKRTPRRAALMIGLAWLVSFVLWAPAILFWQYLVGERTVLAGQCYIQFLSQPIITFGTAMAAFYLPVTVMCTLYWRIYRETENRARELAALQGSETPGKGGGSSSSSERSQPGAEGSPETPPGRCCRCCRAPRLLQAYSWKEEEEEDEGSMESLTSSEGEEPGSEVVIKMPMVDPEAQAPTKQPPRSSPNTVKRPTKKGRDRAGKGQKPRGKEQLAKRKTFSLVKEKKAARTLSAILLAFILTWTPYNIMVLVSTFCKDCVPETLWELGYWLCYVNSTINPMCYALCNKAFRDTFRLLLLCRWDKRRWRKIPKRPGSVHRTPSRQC
M1 ag = human M1 muscarinic receptor agonists, primary screen, Fluo-8 calcium fluorescence, CHO-K1 cells, HTS | Muscarinic acetylcholine receptor M1 (Homo sapiens), P11229 | CHO-K1 hM1, agonist mode; 0% DMSO, 100% acetylcholine EC100 | activation, % at 3 µM | 360,000 tested, 0.33% active | AID 588814, 2011;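 active = activation above the run's mean compound activation plus 3 SD, cut at about 16% in these data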;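 also: peak over basal fluorescence ratio within a 140 s kinetic read after compound addition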
CHRM1 antagonist = human M1 muscarinic receptor antagonists, primary screen, CHO-K1 cells, Fluo-8 calcium fluorescence, 1536-well | CHO-K1 hM1, ACh EC80 antagonist | AID 588852, 2011 | Muscarinic acetylcholine receptor M1 (Homo sapiens), P11229 | inhibition, % at 3 µM | 360,000 tested, 1.3% active;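 active = percent inhibition above its own plate's cutoff, namely the mean of that plate's compound wells plus 3 SD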;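 also: peak over basal fluorescence ratio during 140 s after agonist addition; 0% = ACh EC80 plus DMSO and 100% = DMSO alone without agonist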
TAAR1 agonist = human TAAR1 agonists, primary screen, Fluo-8 calcium fluorescence, CHO RD-HGA16 cells; 360,000 tested, 0.99% active; activation, % at 3 µM; vehicle wells 0%, saturating PEA agonist 100%;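 active = activation above the mean activation of all test compounds in the run plus 3 SD, cut at about 38% in these data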
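Assay system: CHO-derived RD-HGA16 cells with stable Gα16 and human TAAR1; timing: 17-24 h seeding, 75 min 37 °C dye, 30 min RT; read-out: % activation from peak over basal fluorescence ratio, DMSO-to-PEA scaled; measured by: kinetic Fluo-8 calcium fluorescence; benchmarks: low control DMSO, high control PEA (EC100); doses: 3 µM single concentration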
TAAR1 ag confirm = human TAAR1 agonists, retest of hits, confirmation, Fluo-8 calcium fluorescence, CHO RD-HGA16 cells | shares compounds with TAAR1 agonist | scaled: DMSO 0%, maximal phenethylamine 100% | activation, % at 3 µM | 2,400 tested, 82% active | AID 651783, 2012;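 active = activation above a cutoff set at the run's mean compound activation plus 3 SD, cut at about 39% in these data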
Ga16 nonsel ag = nonselective calcium mobilization agonists, CHO-Ga16 cells, counter-screen for hTAAR1 agonist project, cell-based, fluorescence, CHO-Ga16 parental line; shares compounds with TAAR1 agonist; Fluo-8 calcium fluorescence; normalized to maximal ATP response, DMSO zero; activation, % at 3 µM; 2,400 tested, 50% active; AID 651787, 2012;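 active = activation above the run cutoff, the mean activation over all tested wells plus 3 SD, cut at about 12% in these data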;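 also: 0% = DMSO wells and 100% = maximal ATP response on the peak over basal ratio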
TAAR1 desens = TAAR1 desensitization by agonist hits, confirmation, counter-screen for TAAR1 agonist project, cell-based, fluorescence, tachyphylaxis; shares compounds with TAAR1 agonist; CHO RD-HGA16 hTAAR1, Fluo-8 calcium, beta-PEA response inhibition; inhibition, % at 3 µM; 2,400 tested, 46% active;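 active = inhibition above the run cutoff, the mean inhibition of all test compounds plus 3 SD, cut at about 49% in these data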;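 also: beta-PEA stimulus applied at its EC80; loss of beta-PEA calcium signal after compound pretreatment read as receptor desensitization; 0% = DMSO with beta-PEA at EC80 and 100% = DMSO alone without agonist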
Ga16 nonsel ant = inhibition of ATP-evoked calcium response in CHO-Ga16 cells, counter-screen for TAAR1 agonist project, cell-based, fluorescence | shares compounds with TAAR1 agonist | CHO-Ga16 ATP-induced calcium, Fluo-8 fluorescence | inhibition, % at 3 µM | 2,400 tested, 39% active;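 active = inhibition above the plate's mean compound inhibition plus 3 SD, computed per plate, cut at about 22% in these data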;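 also: 0% = EC80 ATP with DMSO and 100% = DMSO wells without ATP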
* = called active by the depositor; ! = a repeat was not active. Shown are actives, neighbours in structure and some others; about 3.4% of the full set was active somewhere.

For CCCCN(C)C1=CC2=CC(=C(C#N)C#N)CCC2CC1 (stereo unspecified) the results were TAAR1 antagonist 107.9*, M1 PAM -27.8, M1 ag 670.1*, CHRM1 antagonist 101.3*, TAAR1 agonist 992.4*, TAAR1 ag confirm 762.6*, Ga16 nonsel ag 872.4*, TAAR1 desens 106.3* and Ga16 nonsel ant 102.9*.
Screening COC(=O)c1cc2c(c3c4cc(OC)ccc4n(S(=O)(=O)c4cccc(C)c4)c13)C(=O)N(Cc1ccc(N(C)C)cc1)C2 returned TAAR1 antagonist -6.5 and TAAR1 agonist -1.6.
For CCCNC(=O)C(Cc1ccccc1)NS(=O)(=O)c1ccc2c(c1)c(=O)n(C)c(=O)n2C (stereo unspecified) the results were TAAR1 antagonist 1.7, M1 PAM 4.5, M1 ag -9.4, CHRM1 antagonist -2.6 and TAAR1 agonist 2.1.
`COC(=O)C1=C(C)N(Cc2cccc(C(F)(F)F)c2)C(=NCC2CC2)NC1c1ccccc1` (stereo unspecified) gave TAAR1 antagonist 97.1*, TAAR1 agonist 120.7*, TAAR1 ag confirm 114.6*, Ga16 nonsel ag 79.0*, TAAR1 desens 100.0* and Ga16 nonsel ant 73.9*.
CCOc1ccc(-c2c(C(=O)N/N=C/c3ccco3)nnn2-c2nonc2N)cc1 was read as TAAR1 antagonist -12.9, M1 PAM -4.9, M1 ag 18.2*, CHRM1 antagonist 2.0, TAAR1 agonist 92.2*, TAAR1 ag confirm 63.8*, Ga16 nonsel ag 48.6*, TAAR1 desens 16.2 and Ga16 nonsel ant 6.0.
`CCCCc1cc(=O)oc2cc(C)cc(OCC(=O)N[C@@H](CSCc3ccccc3)C(=O)O)c12` gave TAAR1 antagonist 15.1, M1 PAM 3.8, M1 ag -3.2, CHRM1 antagonist 1.3, TAAR1 agonist 59.9*, TAAR1 ag confirm 84.1*, Ga16 nonsel ag 43.7*, TAAR1 desens 28.3 and Ga16 nonsel ant 13.7.
Cc1nn(CCCC(=O)NCCc2ccccc2)c(=O)c2nn(-c3ccccc3)c(C)c12 was read as TAAR1 antagonist -36.2, M1 PAM -2.0, M1 ag -5.5, CHRM1 antagonist 3.0 and TAAR1 agonist -1.3.
For Cc1cc(NC2CCCCC2)nc(NCc2ccccc2)n1 the results were TAAR1 antagonist 19.0, M1 PAM -20.4, M1 ag -4.3, CHRM1 antagonist 35.4*, TAAR1 agonist 67.3*, TAAR1 ag confirm 75.5*, Ga16 nonsel ag 52.3*, TAAR1 desens 59.2* and Ga16 nonsel ant 39.0*.
Screening COc1ccc(N2CCN(C(=O)c3ccc(-c4nc5ccccc5s4)o3)CC2)cc1 returned TAAR1 antagonist -4.5, M1 PAM 2.0, M1 ag -4.3, CHRM1 antagonist -5.4 and TAAR1 agonist 1.5.
`CCCCCCCCCCCCCCCC[n+]1ccccc1` gave TAAR1 antagonist 73.2*, TAAR1 agonist 51.6*!, TAAR1 ag confirm 31.6, Ga16 nonsel ag 3.5, TAAR1 desens 36.6 and Ga16 nonsel ant 16.6.
For CC1=C(C(=O)N(C)C)CC(CC(=O)NC2CCCCC2)C(=O)N1CCCN1CCCC1=O (stereo unspecified) the results were TAAR1 antagonist -18.0, M1 PAM 16.6, M1 ag 7.6, CHRM1 antagonist -2.8 and TAAR1 agonist 7.3.
Screening Nc1nc(Nc2cccc(F)c2)nc2ccccc12 returned TAAR1 antagonist 81.8*, M1 PAM 1.3, M1 ag -3.3, CHRM1 antagonist 0.2, TAAR1 agonist 98.1*, TAAR1 ag confirm 90.9*, Ga16 nonsel ag 4.6, TAAR1 desens 93.5* and Ga16 nonsel ant 6.4.
For CC(C)c1[nH]nc2c1C(c1ccccc1)NC2=O (stereo unspecified) the results were TAAR1 antagonist -3.6 and TAAR1 agonist 3.4.
`N#Cc1ccc(S(=O)(=O)N2CCCCC2c2cc(C(=O)Nc3cccc4c3CCCC4)no2)cc1` (stereo unspecified) gave TAAR1 antagonist 8.7, M1 PAM 4.2, M1 ag -0.9, CHRM1 antagonist -13.1 and TAAR1 agonist 3.5.
For COc1ccc(-c2nn(-c3ccccc3)cc2C(=O)O)cc1 the results were TAAR1 antagonist -10.2, M1 PAM -2.4, M1 ag -2.7, CHRM1 antagonist 8.7 and TAAR1 agonist 0.4.
`CN(CCNC(=O)c1cn(C)c2ccc(S(=O)(=O)N(C)C)cc2c1=O)CCc1ccccc1` gave TAAR1 antagonist -16.8, M1 PAM -7.6, M1 ag -13.6, CHRM1 antagonist 1.6, TAAR1 agonist 44.3*, TAAR1 ag confirm 55.3*, Ga16 nonsel ag 1.1, TAAR1 desens 4.8 and Ga16 nonsel ant -8.1.
`COc1ccc(C(OCC(O)CNCCc2ccccc2)c2ccc(OC)cc2)cc1` (stereo unspecified) gave TAAR1 antagonist 96.9*, M1 PAM 2.2, M1 ag -0.7, CHRM1 antagonist 6.9, TAAR1 agonist 104.5*, TAAR1 ag confirm 104.2*, Ga16 nonsel ag 17.5*, TAAR1 desens 100.8* and Ga16 nonsel ant 27.5*.
Screening O=c1[nH]ncc(N/N=C\c2cccs2)c1Cl returned M1 PAM 11.8, M1 ag -7.5, CHRM1 antagonist -7.7, Ga16 nonsel ag 2.7 and Ga16 nonsel ant 7.5.
For Cc1ccc(-n2nnnc2SCC(=O)c2c(N)n(C3CC3)c(=O)[nH]c2=O)c(C)c1 the results were TAAR1 antagonist -17.9, M1 PAM 10.8, M1 ag 1.9, CHRM1 antagonist -9.3, TAAR1 agonist 54.7*, TAAR1 ag confirm 24.2, Ga16 nonsel ag 7.7, TAAR1 desens -6.4 and Ga16 nonsel ant -8.9.
